The source of these data is ChEMBL document CHEMBL1667800, “Synthesis, DNA/RNA affinity and antitumour activity of new aromatic diamidines linked by 3,4-ethylenedioxythiophene” (Eur J Med Chem, 2011).

SMILES strings stand for the structures. The source made the active and inactive calls. No cut-off for these calls is given here.

Data set [1] deals with Calf thymus DNA. The experiment in a line: Binding affinity to calf thymus DNA assessed as batochromic effect at compound over DNA molar ratio of 0.2 by UV-Vis spectra. It counts as nucleic-acid assay. The following applies: Bos taurus. An outline of the steps:
(§1)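 UV-Vis titration of compound (c = 1.97 × 10^-5 mol dm^-3 in the shown example) with ct-DNA. Na-cacodylate buffer, pH 7.0, I = 0.05 mol dm^-3, 1 cm quartz cuvette. Absorbance at the maximum was tracked against c(ct-DNA). Ks and n were obtained by non-linear least-squares Scatchard fitting.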

Data set [2] relates to Calf thymus DNA. Description: Binding affinity to calf thymus DNA assessed as hyperchromic effect at compound over DNA molar ratio of 0.5 by UV-Vis spectra. Format: nucleic-acid assay. The following applies: Bos taurus; in the assay text read “hypochromic effect” for “hyperchromic effect”. An outline of the steps: as §1
Data set [3] has as its system Nucleic Acid. Description: Binding affinity to polu A-poly U assessed as melting temperature at compound over DNA molar ratio of 0.3 at pH 7 by thermal denaturation assay. Format: nucleic-acid assay. An outline of the steps: (§2)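 Thermal melting of ds-polynucleotide (ct-DNA or poly A-poly U) alone and with compound at the given r, Na-cacodylate pH 7.0, I = 0.05 mol dm^-3. Absorbance at 260 nm was followed versus temperature, with compound absorbance subtracted and the curve normalized. Tm was taken from the first-derivative maximum or by tangent. ΔTm = Tm(complex) − Tm(free nucleic acid).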

In data set [4] the test system is Caco-2. The experiment in a line: Cytotoxicity against human Caco2 cells after 72 hrs by MTT assay. Format: functional. The following applies: Caco-2, 72 h. An outline of the steps: (§3)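 Cells were seeded at 2 × 10^4 cells/mL and attached overnight at 37 °C, 5% CO2. They were then exposed for 72 h to compounds from aqueous stocks (working solutions 10^-3–10^-6 mol dm^-3). MTT was added for 4 h at 37 °C, formazan dissolved in DMSO, and absorbance read at 570 nm. GI50 is the mean ± SD of three independent experiments run in triplicate.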

For data set [5], the system named is Nucleic Acid. Description: Binding affinity to ds-RNA assessed as RNA CD band at compound over RNA molar ratio of < 0.2 by circular dichroism titration. It counts as nucleic-acid assay. In outline: (§4)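 CD titration of polynucleotide (2.0 × 10^-5 mol dm^-3, as phosphate) with added compound over a range of r = [compound]/[polynucleotide]. Na-cacodylate buffer, pH 7.0, I = 0.05 mol dm^-3, 1 cm quartz cuvette. ct-DNA was sonicated and filtered before use. Changes in the polynucleotide CD band and induced CD bands were followed.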

Data set [6] concerns MCF7. Description: Cytotoxicity against human MCF7 cells after 72 hrs by MTT assay. It counts as functional. The following applies: MCF7, 72 h. An outline of the steps:
as §3

For data set [7], the system named is Calf thymus DNA. The experiment in a line: Binding affinity to calf thymus DNA assessed as DNA CD band at compound over DNA molar ratio of > 0.3 by circular dichroism titration. Format: nucleic-acid assay. The following applies: Bos taurus. In outline: as §4
Data set [8] has as its system Calf thymus DNA. Description: Binding affinity to calf thymus DNA assessed as melting temperature at compound over DNA molar ratio of 0.1 at pH 7 by thermal denaturation assay. It counts as nucleic-acid assay. The following applies: Bos taurus. In outline:
as §2

The nature of data set [9]: Cytotoxicity against MDCK cells after 72 hrs by MTT assay. Format: cell-based, Canis lupus familiaris. The following applies: dog. An outline of the steps: as §3
The subject of data set [10] is AGS. The experiment in a line: Cytotoxicity against human AGS cells after 72 hrs by MTT assay. It counts as functional. In outline: as §3
In data set [11] the test system is HeLa. The experiment in a line: Cytotoxicity against human HeLa cells after 72 hrs by MTT assay. It counts as functional. In outline: as §3
For data set [12], the system named is Calf thymus DNA. The experiment in a line: Binding affinity to calf thymus DNA assessed as melting temperature at compound over DNA molar ratio of 0.2 at pH 7 by thermal denaturation assay. It counts as nucleic-acid assay. The following applies: Bos taurus. In outline:
as §2

Data set [13] relates to Calf thymus DNA. Description: Binding affinity to calf thymus DNA assessed as melting temperature at compound over DNA molar ratio of 0.3 at pH 7 by thermal denaturation assay. Format: nucleic-acid assay. The following applies: Bos taurus. In outline:
as §2

For data set [14], the system named is MIA PaCa-2. Description: Cytotoxicity against human MIAPaCa2 cells after 72 hrs by MTT assay. Format: functional. The following applies: MIA PaCa-2, 72 h. An outline of the steps:
as §3

The subject of data set [15] is Calf thymus DNA. The experiment in a line: Binding affinity to calf thymus DNA minor groove assessed as DNA CD band at compound over DNA molar ratio of < 0.2 by circular dichroism titration. Format: nucleic-acid assay. The following applies: Bos taurus. An outline of the steps: as §4
For data set [16], the system named is Calf thymus DNA. Description: Binding affinity to calf thymus DNA assessed as batochromic effect at compound over DNA molar ratio of 0.2 by fluorimetric titration. Format: nucleic-acid assay. The following applies: Bos taurus. In outline:
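Fluorimetric titration of compound (about 1.0 × 10^-6 mol dm^-3) with ct-DNA. Excitation above 360 nm to avoid inner-filter effects. Na-cacodylate buffer, pH 7.0, I = 0.05 mol dm^-3. Emission at the maximum was plotted against c(ct-DNA). Ks and n were obtained by non-linear Scatchard fitting.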

Data set [17] deals with NCI-H358. The experiment in a line: Cytotoxicity against human NCI-H358 cells after 72 hrs by MTT assay. Format: functional. The following applies: NCI-H358, 72 h. In outline: as §3
Data set [18] has as its system HEp-2. Description: Cytotoxicity against human Hep2 cells after 72 hrs by MTT assay. The following applies: HEp-2, 72 h. It counts as functional. In outline:
as §3

Data set [19] relates to Calf thymus DNA. The experiment in a line: Binding affinity to calf thymus DNA assessed as hyperchromic effect at compound over DNA molar ratio of 0.2 by UV-Vis spectra. Format: nucleic-acid assay. The following applies: Bos taurus; in the assay text read “hypochromic effect” for “hyperchromic effect”. An outline of the steps: as §1
Data set [20] relates to Nucleic Acid. Description: Binding affinity to ds-RNA assessed as RNA CD band at compound over RNA molar ratio of > 0.2 by circular dichroism titration. It counts as nucleic-acid assay. In outline: as §4
Data set [21] concerns Calf thymus DNA. The experiment in a line: Binding affinity to calf thymus DNA assessed as hyperchromic effect at compound over DNA molar ratio of 0.4 by UV-Vis spectra. The following applies: Bos taurus; in the assay text read “hypochromic effect” for “hyperchromic effect”. It counts as nucleic-acid assay. In outline:
as §1

For `N=C(N)c1ccc(-c2sc(-c3ccc(C(=N)N)cc3)c3c2OCCO3)cc1`, the outcome in data set [1], in [2], in data set [7], in [15] and in data set [16] was Active. Moreover, the ΔTm was 12.6 °C in [3], 12.2 °C in data set [8], more than 16 °C in data set [12] and more than 16 °C in data set [13]. Moreover, the GI50 in data set [4] was 13 µM; in data set [6], 25 µM; in [10], 116 µM; in data set [11] it was 32.3 µM; in data set [14] it was 9.3 µM; in [17], 33 µM. Besides, halving of growth in data set [18] (GI50) required 9.3 µM. Also, the result in data set [5] was inactive. Also, the GI50 at 72 h in data set [9] turned out to be 7.1 µM.

Regarding `N=C(Nc1ccccc1)c1sc(C(=N)Nc2ccccc2)c2c1OCCO2`, the ΔTm in [3] and in data set [13] was 0 °C each time. Further, the GI50 in [4] amounted to 134 µM; in [6] it was 129 µM; in [10], 114 µM; in data set [11], 138 µM; in [14], 128 µM; in data set [17], 112 µM. Besides, it took 100 µM to inhibit growth in data set [18] by half (GI50). This compound gave a GI50 at 72 h in data set [9] of 79.5 µM.

Take `c1cc(-c2sc(-c3ccc(C4=NCCCN4)cc3)c3c2OCCO3)ccc1C1=NCCCN1`: the outcome in [1], in [19], in data set [7], in data set [15] and in data set [16] was Active. The ΔTm in data set [3] was 8.2 °C; in [8], 11.8 °C; in data set [12], more than 16 °C; in data set [13] it was more than 16 °C. The GI50 in data set [4] was found to be 101 µM; in [6], 8.4 µM; in [10], 81.7 µM; in data set [11], 97.5 µM; in [14], 64.7 µM; in data set [17], 98.7 µM. Further, halving of growth in data set [18] (GI50) required 97.7 µM. For the same compound, the outcome in data set [5] was inactive. The compound also showed a GI50 at 72 h in [9] of 82 µM.

`CC(C)NC(=N)c1ccc(-c2sc(-c3ccc(C(=N)NC(C)C)cc3)c3c2OCCO3)cc1`: the result in data set [1], in [20], in [7], in [21], in data set [15] and in [16] was Active. Moreover, the ΔTm in data set [3] turned out to be 5.8 °C; in data set [8], 8.4 °C; in data set [12], 11.1 °C; in [13] it was 12.3 °C. Further, the GI50 in [4] was 76.5 µM; in data set [6] it was 67.5 µM; in data set [10], 72.3 µM; in [11], 72.3 µM; in data set [14], 13 µM; in data set [17], 113 µM. The GI50 in [18] came out at 9 µM. Also, the outcome in data set [5] was inactive. The compound also displayed a GI50 at 72 h in data set [9] of 65.3 µM.

For `CC(C)CNC(=N)c1ccc(-c2sc(-c3ccc(C(=N)NCC(C)C)cc3)c3c2OCCO3)cc1`, the outcome in [1], in [19], in data set [7], in data set [15] and in data set [16] was Active. In addition, the ΔTm in data set [3] was 5.2 °C; in data set [8], 9 °C; in data set [12] it was 9 °C; in [13] it was 15 °C. Moreover, the GI50 amounted to 42.8 µM in data set [4]; 7.3 µM in data set [6]; 59.3 µM in [10]; 18.8 µM in data set [11]; 4.9 µM in data set [14]; 73.3 µM in [17]. In data set [18], the GI50 came out at 9.9 µM. For the same compound, in data set [5], the outcome was inactive. The compound also registered a 50% growth inhibitory concentration (GI50) at 72 h in data set [9] of 59.7 µM.

For `N=C(NC1CCCC1)c1ccc(-c2sc(-c3ccc(C(=N)NC4CCCC4)cc3)c3c2OCCO3)cc1`, the result in data set [1], in data set [19], in data set [7], in [15] and in [16] was Active. Moreover, the ΔTm is 1.4 °C in data set [3], 12.3 °C in data set [8], 15.2 °C in [12] and more than 16 °C in data set [13]. The GI50 in [4] turned out to be 41 µM; in data set [6], 7.8 µM; in data set [10] it was 45 µM; in [11], 26.7 µM; in [14], 10.9 µM; in data set [17] it was 62.2 µM. Also, growth in data set [18] was halved (GI50) at 61.3 µM. For the same compound, in [5], the result was inactive. The GI50 at 72 h in data set [9] worked out at 50 µM.
